Experiments:
[1] = molecular target: T1, Quinolone resistance protein NorA (Staphylococcus aureus) (UniProt P0A0J7); assay: Inhibition of NorA in fluoroquinolone-resistant Staphylococcus aureus 1199B assessed as potentiation of 4 ug/ml of ciprofloxacin MIC at 100 ug/ml after 24 hrs by microdilution method
T1 sequence (whole entry): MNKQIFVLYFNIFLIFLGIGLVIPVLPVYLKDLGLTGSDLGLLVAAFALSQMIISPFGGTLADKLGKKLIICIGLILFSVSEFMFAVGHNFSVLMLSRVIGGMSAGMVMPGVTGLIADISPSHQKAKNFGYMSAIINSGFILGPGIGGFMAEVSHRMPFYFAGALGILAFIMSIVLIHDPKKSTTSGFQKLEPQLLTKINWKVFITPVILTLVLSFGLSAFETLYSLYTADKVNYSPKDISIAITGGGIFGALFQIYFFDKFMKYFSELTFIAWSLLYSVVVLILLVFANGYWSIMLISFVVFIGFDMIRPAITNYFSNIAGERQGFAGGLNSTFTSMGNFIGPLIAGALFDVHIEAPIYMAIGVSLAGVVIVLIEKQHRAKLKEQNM
Outline: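 Combination with ciprofloxacin 4 μg/mL (MIC/4) against SA-1199B in MH broth microdilution, 10^6 CFU/mL, 24 h at 37 °C, read at 620 nm and visually. Compounds are first screened at 100 μg/mL; actives are 2-fold serially diluted. MMC4 is the lowest inhibitor concentration giving antibacterial activity with subinhibitory ciprofloxacin. Duplicates.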

[2] = test system: Staphylococcus aureus; assay: Toxicity in Staphylococcus aureus ATCC 25923 at 100 ug/ml after 24 hrs by microdilution method; format: organism-based
Outline: (§1)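 Single-point screen at 100 μg/mL of compound alone in MH broth microdilution, 10^6 CFU/mL, 24 h at 37 °C. Growth is read at 620 nm and visually, giving percent growth inhibition. Compounds inhibiting more than 90% then go to MIC determination. Duplicates.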

[3] = test system: Staphylococcus aureus; assay: Toxicity in fluoroquinolone-resistant Staphylococcus aureus 1199B expressing NorA at 100 ug/ml after 24 hrs by microdilution method; format: organism-based; outline: as §1
[4] = test system: Staphylococcus aureus; assay: Toxicity in Staphylococcus aureus ATCC 25923 after 24 hrs by microdilution method; format: organism-based
Outline: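 Mueller–Hinton broth microdilution; inoculum from frozen culture grown 18 h at 37 °C, 10^6 CFU/mL per well. Compounds (10 mg/mL DMSO stock) in 2-fold serial dilutions, highest 128 mg/L, first screened at 100 μg/mL. MIC = complete growth inhibition after 24 h at 37 °C, read at 620 nm and visually; duplicate; ampicillin control.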

Row | Compound | Activity [1] | growth inhibition (GI) [2] | growth inhibition (GI) [3] | MIC [4]
1 | CC1(C)OB(c2cnn(C(=O)c3ccccc3)c2)OC1(C)C | 128 µg/mL | < 90% | < 90% | >= 64 ug ml-1
2 | CC(C)(O)C(C)(C)OB(OC(C)(C)C(C)(C)O)c1ccnc(Cl)c1 | 128 µg/mL | < 90% | < 90% | >= 64 ug ml-1
3 | CC(C)(O)C(C)(C)OB(OC(C)(C)C(C)(C)O)c1ccc(F)nc1 | 128 µg/mL | < 90% | < 90% | >= 64 ug ml-1
4 | CC(C)(O)C(C)(C)OB(OC(C)(C)C(C)(C)O)c1cncc(Br)c1 | > 128 µg/mL | < 90% | < 90% | >= 64 ug ml-1
5 | OB(O)c1ccnc(F)c1Cl | 16 µg/mL | < 90% | < 90% | >= 64 ug ml-1
6 | CC(C)(O)C(C)(C)OB(OC(C)(C)C(C)(C)O)c1ccncc1C#N | > 128 µg/mL | < 90% | < 90% | >= 64 ug ml-1
7 | Cc1cc(B(O)O)cnc1N1CCOCC1 | 64 µg/mL | < 90% | < 90% | >= 64 ug ml-1
8 | CC1(C)OB(c2cncs2)OC1(C)C | > 128 µg/mL | < 90% | < 90% | >= 64 ug ml-1
9 | Cc1c[nH]nc1B(O)O | 64 µg/mL | < 90% | < 90% | >= 64 ug ml-1
10 | CC(C)(O)C(C)(C)OB(OC(C)(C)C(C)(C)O)c1cccnc1C#N | > 128 µg/mL | < 90% | < 90% | >= 64 ug ml-1
11 | COc1nccc(B(OC(C)(C)C(C)(C)O)OC(C)(C)C(C)(C)O)c1Cl | 32 µg/mL | < 90% | < 90% | >= 64 ug ml-1
12 | CC(C)(O)C(C)(C)OB(OC(C)(C)C(C)(C)O)c1ccnc(Cl)c1C#N | > 128 µg/mL | < 90% | < 90% | >= 64 ug ml-1
13 | OB(O)c1ccnc(Cl)c1Cl | 32 µg/mL | < 90% | < 90% | >= 64 ug ml-1
14 | COc1ncccc1B(O)O | 16 µg/mL | < 90% | < 90% | >= 64 ug ml-1
15 | CC1(C)OB(c2ccc3c(cnn3COCC[Si](C)(C)C)c2)OC1(C)C | 16 µg/mL | < 90% | < 90% | >= 64 ug ml-1
16 | Cc1cc(B(OC(C)(C)C(C)(C)O)OC(C)(C)C(C)(C)O)cnc1Cl | 32 µg/mL | < 90% | < 90% | >= 64 ug ml-1
17 | CC(C)(O)C(C)(C)OB(OC(C)(C)C(C)(C)O)c1ccncc1 | > 128 µg/mL | < 90% | < 90% | >= 64 ug ml-1
18 | OB(O)c1ccc(Oc2cccnc2)nc1 | > 128 µg/mL | < 90% | < 90% | >= 64 ug ml-1
19 | CC(C)(O)C(C)(C)OB(OC(C)(C)C(C)(C)O)c1ccc(OCc2ccccc2)nc1 | 64 µg/mL | < 90% | < 90% | >= 64 ug ml-1
20 | CC(C)(O)C(C)(C)OB(OC(C)(C)C(C)(C)O)c1cc(Br)cnc1Cl | 128 µg/mL | < 90% | < 90% | >= 64 ug ml-1
21 | OB(O)c1ccccc1F | 16 µg/mL | < 90% | < 90% | >= 64 ug ml-1
22 | CC(C)(O)C(C)(C)OB(OC(C)(C)C(C)(C)O)c1ccnc(Cl)c1Cl | 32 µg/mL | < 90% | < 90% | >= 64 ug ml-1
23 | N#Cc1ncccc1B(O)O | > 128 µg/mL | < 90% | < 90% | >= 64 ug ml-1
24 | CC(C)(O)C(C)(C)OB(OC(C)(C)C(C)(C)O)c1cc(Cl)ncc1Cl | 32 µg/mL | < 90% | < 90% | >= 64 ug ml-1

Row | Compound | Activity [1] | growth inhibition (GI) [2] | growth inhibition (GI) [3] | MIC [4]
25 | OB(O)c1ccnc(Cl)c1 | > 128 µg/mL | < 90% | < 90% | >= 64 ug ml-1
26 | CSc1ncccc1B(OC(C)(C)C(C)(C)O)OC(C)(C)C(C)(C)O | > 128 µg/mL | < 90% | < 90% | >= 64 ug ml-1
27 | OB(O)c1cc(Br)cnc1Cl | 32 µg/mL | < 90% | < 90% | >= 64 ug ml-1
28 | COc1nccc(B(O)O)c1Cl | 32 µg/mL | < 90% | < 90% | >= 64 ug ml-1
29 | COC(=O)[C@H]1[C@H]2C[C@@H]3c4[nH]c5cc(OC)ccc5c4CCN3C[C@H]2C[C@@H](OC(=O)c2cc(OC)c(OC)c(OC)c2)[C@@H]1OC [RESERPINE] | 4 µg/mL |  |  | >= 64 ug ml-1
30 | OB(O)c1cccnc1OCc1ccccc1 | 32 µg/mL | < 90% | < 90% | >= 64 ug ml-1
31 | OB(O)c1ccccc1-c1ccccc1 | > 128 µg/mL | < 90% | < 90% | >= 64 ug ml-1
32 | N#Cc1cnccc1B(O)O | > 128 µg/mL | < 90% | < 90% | >= 64 ug ml-1
33 | CC(C)(O)C(C)(C)OB(OC(C)(C)C(C)(C)O)c1ccnc(F)c1Cl | 16 µg/mL | < 90% | < 90% | >= 64 ug ml-1
34 | OB(O)c1cncc(Oc2cncc(Cl)c2)c1 | 16 µg/mL | < 90% | < 90% | >= 64 ug ml-1
35 | CSc1ncccc1B(O)O | > 128 µg/mL | < 90% | < 90% | >= 64 ug ml-1
36 | OB(O)c1cccnc1 | 32 µg/mL | < 90% | < 90% | >= 64 ug ml-1
37 | Cc1cc(B(OC(C)(C)C(C)(C)O)OC(C)(C)C(C)(C)O)ccn1 | > 128 µg/mL | < 90% | < 90% | >= 64 ug ml-1
38 | CCOC(=O)Nc1ncc(B2OC(C)(C)C(C)(C)O2)s1 | > 128 µg/mL | < 90% | < 90% | >= 64 ug ml-1
39 | CC1(C)OB(c2cnc(-c3ccccc3)n2C(=O)c2ccccc2)OC1(C)C | 32 µg/mL | < 90% | < 90% | >= 64 ug ml-1
40 | CC(=O)n1nc(C)c2cc(B3OC(C)(C)C(C)(C)O3)ccc21 | 128 µg/mL | < 90% | < 90% | >= 64 ug ml-1
41 | CC(C)(C)OC(=O)Nc1ncc(B2OC(C)(C)C(C)(C)O2)s1 | > 128 µg/mL | < 90% | < 90% | >= 64 ug ml-1
42 | COc1cccc(B(O)O)c1OC | > 128 µg/mL | < 90% | < 90% | >= 64 ug ml-1
43 | OB(O)c1cccnc1Br | > 128 µg/mL | < 90% | < 90% | >= 64 ug ml-1
44 | CC(C)(C)OC(=O)n1ncc2cc(B3OC(C)(C)C(C)(C)O3)ccc21 | > 128 µg/mL | < 90% | < 90% | >= 64 ug ml-1
45 | CC(C)Nc1ccc(B(O)O)cc1 | 64 µg/mL | < 90% | < 90% | >= 64 ug ml-1
46 | N#Cc1c(B(O)O)ccnc1Cl | > 128 µg/mL | < 90% | < 90% | >= 64 ug ml-1
47 | OB(O)c1ccc2[nH]ncc2c1 | 32 µg/mL | < 90% | < 90% | >= 64 ug ml-1

Reference: ChEMBL document CHEMBL3232989, “First identification of boronic species as novel potential inhibitors of the Staphylococcus aureus NorA efflux pump” (J Med Chem, 2014)
